Laboratory results published in ChEMBL document CHEMBL4400578, “Spirocyclic and Bicyclic 8-Nitrobenzothiazinones for Tuberculosis with Improved Physicochemical and Pharmacokinetic Properties” (ACS Med Chem Lett, 2019).
In brackets after ≈: the same amount, converted by molar mass.

Tests used:
[1] = Selectivity ratio of MIC90 for inhibition of DprE1-mediated growth of Mycobacterium tuberculosis H37Rv to MIC90 for inhibition of DprE1-mediated growth of Mycobacterium tuberculosis CDC1551
[2] = target: T1, Decaprenylphosphoryl-beta-D-ribose oxidase (Mycobacterium tuberculosis (strain ATCC 25618 / H37Rv)) (UniProt P9WJF1); assay: Inhibition of Mycobacterium tuberculosis H37Rv DprE1 assessed as reduction in bacterial growth measured after 7 to 10 days by broth microdilution method
T1 sequence (whole entry): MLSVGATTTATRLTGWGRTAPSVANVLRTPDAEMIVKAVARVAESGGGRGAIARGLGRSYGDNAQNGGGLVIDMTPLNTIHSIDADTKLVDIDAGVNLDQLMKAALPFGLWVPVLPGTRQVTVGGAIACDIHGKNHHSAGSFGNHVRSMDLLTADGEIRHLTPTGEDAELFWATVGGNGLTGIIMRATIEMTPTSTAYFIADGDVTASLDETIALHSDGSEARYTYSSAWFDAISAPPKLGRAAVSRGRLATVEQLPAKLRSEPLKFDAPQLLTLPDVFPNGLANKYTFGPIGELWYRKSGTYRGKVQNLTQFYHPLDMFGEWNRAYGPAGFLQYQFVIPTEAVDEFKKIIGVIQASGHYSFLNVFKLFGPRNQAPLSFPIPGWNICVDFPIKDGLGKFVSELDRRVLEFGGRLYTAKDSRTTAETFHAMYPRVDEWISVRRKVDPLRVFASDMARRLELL
Summary of the method: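 Whole-cell growth assay of M. tuberculosis H37Rv in 7H9 broth. MIC is taken as the lowest concentration giving complete inhibition of observable growth.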

[3] = Selectivity ratio of MIC90 for inhibition of DprE1-mediated growth of Mycobacterium tuberculosis H37Rv to MIC90 for inhibition of DprE1-mediated growth of Mycobacterium tuberculosis Erdman
[4] = Intrinsic clearance in mouse liver microsomes at 2.5 uL preincubated for 5 mins followed by NADPH addition and measured by LC-MS/MS analysis; format: ADME, Microsome; details: read-out: CLH
[5] = Half life in mouse liver microsomes at 2.5 uL preincubated for 5 mins followed by NADPH addition and measured by LC-MS/MS analysis; format: ADME, Microsome
[6] = Half life in […] microsomes at 2.5 uL preincubated for 5 mins followed by NADPH addition and measured by LC-MS/MS analysis; format: ADME, Liver, Microsome
[7] = Intrinsic clearance in human liver microsomes at 2.5 uL preincubated for 5 mins followed by NADPH addition and measured by LC-MS/MS analysis; format: ADME, Microsome; details: read-out: CLH
[8] = Kinetic aqueous solubility of the compound in pH 7.4 phosphate buffer incubated for 4.5 hrs under shaking condition by LC-MS/MS analysis; format: physicochemical; details: read-out: Kinetic_solubility
Summary of the method: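 Kinetic solubility measured in phosphate-buffered saline at pH 7.4, with compound quantified by LC–MS/MS.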

[9] = Stability of the compound in plasma (unknown origin); format: ADME, cell-free
[10] = Protein binding in plasma (unknown origin) measured after 5 hrs by equilibrium dialysis method; format: ADME, cell-free; details: read-out: PPB (converted)
[11] = Terminal half life in specific pathogen free ICR mouse at 10 mg/kg, po by LC/TSQ-MS analysis; format: ADME, organism-based; details: in vivo, read-out: beta t1/2 (converted)
Summary of the method: (§1)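 ICR mice dosed once with compound, intravenously at 2 mg/kg or orally at 10 mg/kg. Plasma pharmacokinetic parameters derived per route: AUC, Cmax, clearance, mean residence time, Vd, terminal elimination half-life, and oral bioavailability from the p.o. versus i.v. comparison.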

[12] = Mean residence time in specific pathogen free ICR mouse at 2 mg/kg, iv by LC/TSQ-MS analysis; format: ADME, organism-based; details: in vivo; summary of the method: as §1
[13] = Volume of distribution in specific pathogen free ICR mouse at 2 mg/kg, iv by LC/TSQ-MS analysis; format: ADME, organism-based; details: in vivo; summary of the method: as §1
[14] = Intrinsic clearance in specific pathogen free ICR mouse at 2 mg/kg, iv by LC/TSQ-MS analysis; format: ADME, organism-based; details: in vivo
[15] = Oral bioavailability in specific pathogen free ICR mouse at 10 mg/kg by LC/TSQ-MS analysis; format: ADME, organism-based; details: in vivo; summary of the method: as §1
[16] = Terminal half life in specific pathogen free ICR mouse at 2 mg/kg, iv by LC/TSQ-MS analysis; format: ADME, organism-based; details: in vivo, read-out: beta t1/2 (converted); summary of the method: as §1
[17] = Cmax in specific pathogen free ICR mouse at 2 mg/kg, iv by LC/TSQ-MS analysis; format: ADME, organism-based; parameters: dose 2 mg/kg, route intravenous; details: in vivo; summary of the method: as §1
[18] = AUC in specific pathogen free ICR mouse at 2 mg/kg, iv by LC/TSQ-MS analysis; format: ADME, organism-based; details: in vivo; summary of the method: as §1
[19] = Cmax in specific pathogen free ICR mouse at 10 mg/kg, po by LC/TSQ-MS analysis; format: ADME, organism-based; parameters: dose 10 mg/kg, route oral; details: in vivo; summary of the method: as §1
[20] = AUC in specific pathogen free ICR mouse at 10 mg/kg, po by LC/TSQ-MS analysis; format: ADME, organism-based; details: in vivo; summary of the method: as §1
[21] = Mean residence time in specific pathogen free ICR mouse at 10 mg/kg, po by LC/TSQ-MS analysis; format: ADME, organism-based; details: in vivo; summary of the method: as §1
[22] = Ratio of test compound kinetic aqueous solubility to PBTZ169 kinetic aqueous solubility; format: physicochemical; details: buffer

| SMILES | Selectivity ratio [1] | MIC [2] [nM] | Selectivity ratio [3] | microsomal CLint [4] [µL/min/mg] | half-life [5] [min] | half-life [6] [min] | microsomal CLint [7] [µL/min/mg] | solubility kinetic at 4.5 h [8] [µg/mL] | Stability [9] [%] | fraction unbound at 5 h [10] | further results |
| --- | --- | --- | --- | --- | --- | --- | --- | --- | --- | --- | --- |
| O=c1nc(N2CCC3(CCN(CC4CCCCC4)C3)CC2)sc2c([N+](=O)[O-])cc(C(F)(F)F)cc12 | < 4 | 128 (≈ 0.0654 µg/mL) | < 4 | – | – | – | – | – | – | – | – |
| O=c1nc(N2CC3CCC2CN3CC2CCCCC2)sc2c([N+](=O)[O-])cc(C(F)(F)F)cc12 (stereo unspecified) | < 4 | 32 (≈ 0.0154 µg/mL) | < 4 | 25.4 | 27.3 | 30.6 | 22.7 | < 0.029 | 102 | 0.001 | – |
| O=c1nc(N2CC3(CN(CC4CCCCC4)C3)C2)sc2c([N+](=O)[O-])cc(C(F)(F)F)cc12 | < 4 | 256 (≈ 0.12 µg/mL) | < 4 | – | – | – | – | – | – | – | – |
| O=c1nc(N2C[C@@H]3[C@H](C2)[C@H]3NCC2CCCCC2)sc2c([N+](=O)[O-])cc(C(F)(F)F)cc12 | < 4 | 32 (≈ 0.015 µg/mL) | < 4 | 10.6 | 65.2 | 76.6 | 9.05 | 4.8 (≈ 10.2 µM) | 91.4 | 0.005 | half-life [11]: 131 min; MRT [12]: 2.24 h; Vd [13]: 12.8 L/kg; CL [14]: 58.2 mL/min/kg; bioavailability [15]: 27.4%; half-life [16]: 152 min; Cmax [17]: 483 ng/mL; AUC [18]: 576 ng·h/mL; Cmax [19]: 195 ng/mL; AUC [20]: 791 ng·h/mL; MRT [21]: 3.09 h |
| O=c1nc(N2CCC3(CC2)CC3)sc2c([N+](=O)[O-])cc(C(F)(F)F)cc12 | < 4 | 16 (≈ 0.00617 µg/mL) | < 4 | 83.3 | 8.33 | 43 | 16.1 | 0.3 (≈ 0.778 µM) | 93.3 | 0.006 | – |
| O=c1nc(N2CCCC3(CCCCN3CC3CCCCC3)C2)sc2c([N+](=O)[O-])cc(C(F)(F)F)cc12 (stereo unspecified) | < 4 | 1020 (≈ 0.537 µg/mL) | < 4 | – | – | – | – | – | – | – | – |
| O=c1nc(N2CCN(CC3CCCCC3)CC2)sc2c([N+](=O)[O-])cc(C(F)(F)F)cc12 [MACOZINONE] | < 4 | 2 (≈ 0.000913 µg/mL) | < 4 | 20.1 | 34.4 | 43 | 16.5 | < 0.01 | 88.7 | 0.001 | – |
| O=c1nc(N2C[C@H]3C[C@@H](C2)N3CC2CCCCC2)sc2c([N+](=O)[O-])cc(C(F)(F)F)cc12 | < 4 | 128 (≈ 0.06 µg/mL) | < 4 | – | – | – | – | – | – | – | – |
| O=c1nc(N2C[C@H]3C[C@@H]2CN3CC2CCCCC2)sc2c([N+](=O)[O-])cc(C(F)(F)F)cc12 | < 4 | 64 (≈ 0.03 µg/mL) | < 4 | 98.4 | 7.05 | 26.6 | 26.1 | 14.6 (≈ 31.2 µM) | 81.9 | 0.004 | Ratio [22]: 1600 |
| O=c1nc(N2CCC3(CCN(CC4CCCCC4)C3)C2)sc2c([N+](=O)[O-])cc(C(F)(F)F)cc12 (stereo unspecified) | < 4 | 256 (≈ 0.127 µg/mL) | < 4 | – | – | – | – | – | – | – | – |
| O=c1nc(N2CC3(CCN(CC4CCCCC4)CC3)C2)sc2c([N+](=O)[O-])cc(C(F)(F)F)cc12 | < 4 | 1020 (≈ 0.508 µg/mL) | < 4 | – | – | – | – | – | – | – | – |
| O=c1nc(N2[C@@H]3C[C@H]2CN(CC2CCCCC2)C3)sc2c([N+](=O)[O-])cc(C(F)(F)F)cc12 | < 4 | 128 (≈ 0.06 µg/mL) | < 4 | – | – | – | – | – | – | – | – |
| O=c1nc(N2CCC3(CC2)CN(CC2CCCCC2)C3)sc2c([N+](=O)[O-])cc(C(F)(F)F)cc12 | < 4 | 512 (≈ 0.254 µg/mL) | < 4 | – | – | – | – | – | – | – | – |
